Measured values taken from article PMC3968794 (Bioorganic & medicinal chemistry, 2013).
Where two headings read alike, the source gives them in different places.

What was measured:
tubulin [1] = conditions: read-out: Inhibition of tubulin polymerization IC50; cell-free assay; ref [61]; cited from earlier work
[2] = test system: SK-OV-3, NCI-H460 and DU-145 human cancer cell lines; assay: SRB cytotoxicity assay, three human cancer cell lines stated together; type: cell-based
How it was run: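 Sulforhodamine B growth-inhibition assay (NCI standard method). Cells were grown in RPMI1640 with 5% fetal bovine serum and 1% gentamicin, then plated and incubated 24 h. Serial dilutions of test compound were added, with 48 h exposure. Cells were fixed with trichloroacetic acid, stained with SRB, and read by optical density. GI50 (concentration halving net protein increase) was calculated from OD data.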

tubulin [3] = assay: Inhibition of tubulin assembly; type: biochemical; conditions: read-out: Inhibition of tubulin polymerization IC50; cell-free assay, tubulin purified from calf brain
How it was run: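 Calf-brain tubulin; test compound mixtures held on ice 15 min, then GTP added from a 2.5 mM stock. Samples equilibrated at 0 °C for 8 min in the spectrophotometer, then read at 350 nm every 30 s for 3800 s. Temperature program: 0 °C for 100 s, 38 °C for 120 s, 31 °C until 2600 s, then 0 °C to the end.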

IC50 (tubulin [3]) [µM]	Compound	further results
	COc1ccc(/C=C\c2cc(OC)c(OC)c(OC)c2)cc1OP(=O)(O)O [CA4P, combretastatin A-4P]	IC50 (tubulin [1]): > 40 µM
	COc1ccc2c(c1O)CCCC=C2c1cc(OC)c(OC)c(OC)c1 [Compound 39, 1-Hydroxy-2-methoxy-5-(3′,4′,5′-trimethoxyphenyl)-benzocyclohept-5-ene]	GI50 ([2]; Homo sapiens, read-out: GI50 (cytotoxicity)): < 0.0001 µM
> 40	COc1cc(C2=CCCCc3ccccc32)cc(OC)c1OC [Compound 41, 5-(3,4,5-trimethoxyphenyl)-benzocyclohept-5-ene]	
	COc1ccc2c(c1NC(=O)[C@@H](N)CO)CCCC=C2c1cc(OC)c(OC)c(OC)c1.Cl [Compound 48, 1-(L-ser)amido-5-(3′,4′,5′-trimethoxyphenyl)-2-methoxy-benzocyclohept-5-ene hydrochloride]	Cytotoxicity (in words) ([2]; three human cancer cell lines): inactive in terms of cytotoxicity
> 40	COc1ccc(C2=CCCCc3c2ccc(OC)c3OC)cc1OC [Compound 35, 1,2-Dimethoxy-5-(3,4-dimethoxyphenyl)-benzocyclohept-5-ene]	
> 40	COc1cc(C2=CCCCc3c2cc(OC)c(OC)c3O)cc(OC)c1OC [Compound 43, 1-Hydroxy-2,3-dimethoxy-5-(3′,4′,5′-trimethoxyphenyl)-benzocyclohept-5-ene]	

Compound	IC50 (tubulin [3]) [µM]	further results
COc1cc2c(c(OC)c1O)CCCC=C2c1cc(OC)c(OC)c(OC)c1 [Compound 38, 1,3-Dimethoxy-2-hydroxy-5-(3′,4′,5′-trimethoxyphenyl)-benzocyclohept-5-ene]	> 40	
COc1cc(C2=CCCCc3c2ccc(OC)c3OP(=O)(O)O)cc(OC)c1OC [Compound 44, Disodium 2-Methoxy-5-(3′,4′,5′-trimethoxyphenyl)-benzocyclohept-5-ene-1-phosphate]	> 40	
